# According to ChEMBL document CHEMBL1123397, “Antiarrhythmic activity of 17 beta-aminoestratrienes. Comparison of 3-ols and 3-acetates with the corresponding 3-(3-amino-2-hydroxypropyl) ethers” (1986):
# Columns and labels:
# Rattus norvegicus [1] = test: Effect on heart rate on 1 min post isoprenaline induced tachycardia in the anesthetized rat at 5.0 mg/kg dose.; assay type: functional
# In short: (§1)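 Test drug or vehicle was given i.v., and isoprenaline (10 µg/kg) 14 min later. Heart rate was read from the lead II ECG just before drug, at 14 min (pre-isoprenaline) and 1 min after isoprenaline. Compared by Student's t test; 7–12 animals per group; mean ± SEM.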
# Rattus norvegicus [2] = test: Effect on heart rate after isoprenaline induced tachycardia in the anesthetized rat at 5 mg/kg dose; assay type: functional
# In short: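 Same ligation protocol in anaesthetised male Wistar rats. Heart rate was taken from the lead II ECG at three points: just before i.v. drug or vehicle, 14 min after it (just before isoprenaline 10 μg/kg), and 1 min after isoprenaline. Pre vs post rates and isoprenaline responses vs controls were compared by Student's t test. Mean ± SEM of 7-12 observations.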
# Rattus norvegicus [3] = test: Effective dose that antagonized arrhythmias evoked by coronary artery ligation in the rat was measured at 5 mg/kg dose; assay type: functional
# Rattus norvegicus [4] = test: Compound was tested for antagonism of Ventricular Fibrilloflutter (VF) evoked by coronary artery ligation in the rat measured at 10 mg/kg dose; assay type: functional, Heart
# In short: (§2)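 Male Wistar rats, anaesthetised and artificially ventilated, with left thoracotomy; silk suture under main left coronary artery. After stabilization, test drug or vehicle i.v.; 14 min later isoprenaline 10 μg/kg; 1 min after that the ligature was tightened and VF incidence recorded over 30 min. Carotid pressure and lead II ECG monitored continuously. 7-12 animals per group.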
# Rattus norvegicus [5] = test: Compound was tested for antagonism of Ventricular Fibrilloflutter (VF) evoked by coronary artery ligation in the rat measured at 5 mg/kg dose; assay type: functional, Heart; in short: as §2
# Rattus norvegicus [6] = species on record: Rattus norvegicus; test: Maximum increase in heart rate evoked by isoprenaline.; assay type: functional; in short: as §1
# Rattus norvegicus [7] = test: Antagonism of Ventricular Fibrilloflutter (VF) evoked by coronary artery ligation in the rat measured at 2 mg/kg dose; assay type: functional, Heart; in short: as §2
# Rattus norvegicus [8] = test: Effect on heart rate before isoprenaline induced tachycardia in the anesthetized rat at 5 mg/kg dose; assay type: functional; in short: as §1
# Rattus norvegicus [9] = test: Mean change in heart rate recorded 14 min after the administration of compound.; assay type: functional; in short: as §1
# Cavia porcellus [10] = species on record: Cavia porcellus; test: Compound was tested for antiarrhythmic activity (maximum rate of phase 0 depolarization- MRD) in guinea pig atria at 1(ug/mL) concentration; assay type: functional, Heart
# In short: (§3)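 Guinea pig left atria pinned in a recording chamber, superfused with carbogen-gassed Krebs solution at 35 ± 0.5 °C and electrically stimulated. Transmembrane action potentials were recorded with conventional microelectrodes, giving RMP, AP height, APD50, APD90 and maximum rate of depolarization. Values are mean ± SEM from n cells across five preparations.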
# Cavia porcellus [11] = species on record: Cavia porcellus; test: Compound was tested for antiarrhythmic activity expressed as action potential height (AP) in guinea pig atria at 4(ug/mL) concentration; assay type: functional, Heart; in short: as §3
# Cavia porcellus [12] = species on record: Cavia porcellus; test: Compound was tested for antiarrhythmic activity expressed as resting membrane potential (RMP) in guinea pig atria at 2(ug/mL) concentration; assay type: functional; settings: Heart; in short: as §3
# Cavia porcellus [13] = species on record: Cavia porcellus; test: Compound was tested for antiarrhythmic activity expressed as resting membrane potential (RMP) in guinea pig atria at 1(ug/mL) concentration; assay type: functional; settings: Heart; in short: as §3
# Mus musculus = species on record: Mus musculus; test: ED 50 value against aconitine-induced arrhythmias in mice; assay type: functional
# In short: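 Anaesthetised mice were given test compound intraperitoneally, then aconitine intravenously to induce arrhythmia. At least three doses were tested in separate groups (n = 6-10). ED50 is the dose raising the arrhythmogenic aconitine dose 50% above the control requirement.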
# Cavia porcellus [14] = species on record: Cavia porcellus; test: Compound was tested for antiarrhythmic activity (time taken to reach 90% repolarization) in guinea pig atria at 2(ug/mL) concentration; assay type: functional, Heart; in short: as §3
# Cavia porcellus [15] = species on record: Cavia porcellus; test: Compound was tested for antiarrhythmic activity (time taken to reach 90% repolarization) in guinea pig atria at 1(ug/mL) concentration; assay type: functional, Heart; in short: as §3
# Cavia porcellus [16] = species on record: Cavia porcellus; test: Compound was tested for antiarrhythmic activity expressed as action potential height (AP) in guinea pig atria at 2(ug/mL) concentration; assay type: functional, Heart; in short: as §3
# Cavia porcellus [17] = species on record: Cavia porcellus; test: Compound was tested for antiarrhythmic activity (time taken to reach 50% repolarization) in guinea pig atria at 2(ug/mL) concentration; assay type: functional, Heart; in short: as §3
# Rattus norvegicus [18] = test: Compound was tested for antagonism of Ventricular Fibrilloflutter (VF) evoked by coronary artery ligation in the rat measured at 0.02 mg/kg dose; assay type: functional, Heart; in short: as §2
# Rattus norvegicus [19] = test: Compound was tested for antagonism of Ventricular Fibrilloflutter (VF) evoked by coronary artery ligation in the rat measured at 0.05 mg/kg dose; assay type: functional, Heart; in short: as §2
# Cavia porcellus [20] = species on record: Cavia porcellus; test: Compound was tested for antiarrhythmic activity (time taken to reach 50% repolarization) in guinea pig atria at 4(ug/mL) concentration; assay type: functional, Heart; in short: as §3
# Cavia porcellus [21] = species on record: Cavia porcellus; test: Compound was tested for antiarrhythmic activity (maximum rate of phase 0 depolarization- MRD) in guinea pig atria at 4(ug/mL) concentration; assay type: functional, Heart; in short: as §3
# Rattus norvegicus [22] = test: Effect dose of compound that antagonized arrhythmias evoked by coronary artery ligation in the rat was measured at 0.05 mg/kg dose; assay type: functional; in short: as §2
# Cavia porcellus [23] = species on record: Cavia porcellus; test: Concentration required to reduce maximum following frequencu (MFF) of isolated guinea pig atria by 25%; assay type: functional
# In short: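 Guinea pig left atria in an organ bath of Krebs solution at 35 °C, gassed with carbogen, electrically driven, isometric contractions recorded. Drugs added cumulatively; maximum following frequency determined 6 min after each concentration. Concentration reducing MFF by 25% (EC25) calculated from six preparations.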
# Cavia porcellus [24] = species on record: Cavia porcellus; test: Compound was tested for antiarrhythmic activity (maximum rate of phase 0 depolarization- MRD) in guinea pig atria at 2(ug/mL) concentration; assay type: functional, Heart; in short: as §3
# Cavia porcellus [25] = species on record: Cavia porcellus; test: Compound was tested for antiarrhythmic activity (time taken to reach 90% repolarization) in guinea pig atria at 4(ug/mL) concentration; assay type: functional, Heart; in short: as §3
# Cavia porcellus [26] = species on record: Cavia porcellus; test: Compound was tested for antiarrhythmic activity expressed as resting membrane potential (RMP) in guinea pig atria at 4(ug/mL) concentration; assay type: functional; settings: Heart; in short: as §3
# Rattus norvegicus [27] = test: Compound was tested for antagonism of Ventricular Fibrilloflutter (VF) evoked by coronary artery ligation in the rat measured at 0.1 mg/kg dose; assay type: functional, Heart; in short: as §2
# Cavia porcellus [28] = species on record: Cavia porcellus; test: Compound was tested for antiarrhythmic activity (time taken to reach 50% repolarization) in guinea pig atria at 1(ug/mL) concentration; assay type: functional, Heart; in short: as §3
# Cavia porcellus [29] = species on record: Cavia porcellus; test: Compound was tested for antiarrhythmic activity expressed as action potential height (AP) in guinea pig atria at 1(ug/mL) concentration; assay type: functional, Heart; in short: as §3
compound,measurement,setting,value
CC(=O)Nc1ccc(OCC(O)CNC(C)C)cc1 (stereo not given) [PRACTOLOL],Heart rate,Rattus norvegicus [1],377 beats min-1
same,Heart rate,Rattus norvegicus [2],351 beats min-1
same,ED50,Rattus norvegicus [3],5.6 mg/kg
same,VF,Rattus norvegicus [4],29%
same,VF,Rattus norvegicus [5],43%
same,Increase,Rattus norvegicus [6],7.4%
same,VF,Rattus norvegicus [7],80%
same,Heart rate,Rattus norvegicus [8],459 beats min-1
same,Change,Rattus norvegicus [9],-23.5%
CNC1[C@H](O)C[C@H]2[C@@H]3CCc4cc(O)ccc4[C@H]3CC[C@]12C (stereo not given in full),MRD,Cavia porcellus [10],98.4 V s-1
same,AP,Cavia porcellus [11],81.5 mV
same,RMP,Cavia porcellus [12],75.8 mV
same,RMP,Cavia porcellus [13],72.8 mV
same,ED50,Mus musculus,5.9 mg/kg
same,APD90,Cavia porcellus [14],80.2 ms
same,APD90,Cavia porcellus [15],83.6 ms
same,AP,Cavia porcellus [16],86.3 mV
same,APD50,Cavia porcellus [17],45.5 ms
same,VF,Rattus norvegicus [18],83%
same,VF,Rattus norvegicus [19],33%
same,APD50,Cavia porcellus [20],44.5 ms
same,MRD,Cavia porcellus [21],62.4 V s-1
same,ED50,Rattus norvegicus [22],0.04 mg/kg
same,EC25,Cavia porcellus [23],1.67 µg/mL
same,MRD,Cavia porcellus [24],86.5 V s-1
same,APD90,Cavia porcellus [25],80.6 ms
same,RMP,Cavia porcellus [26],72.1 mV
same,VF,Rattus norvegicus [27],17%
same,APD50,Cavia porcellus [28],49.2 ms
same,AP,Cavia porcellus [29],85.8 mV
